In assay [1] the target is T1, Inhibitor of nuclear factor kappa-B kinase subunit beta (Homo sapiens, UniProt O14920).
T1 sequence (O14920 whole entry): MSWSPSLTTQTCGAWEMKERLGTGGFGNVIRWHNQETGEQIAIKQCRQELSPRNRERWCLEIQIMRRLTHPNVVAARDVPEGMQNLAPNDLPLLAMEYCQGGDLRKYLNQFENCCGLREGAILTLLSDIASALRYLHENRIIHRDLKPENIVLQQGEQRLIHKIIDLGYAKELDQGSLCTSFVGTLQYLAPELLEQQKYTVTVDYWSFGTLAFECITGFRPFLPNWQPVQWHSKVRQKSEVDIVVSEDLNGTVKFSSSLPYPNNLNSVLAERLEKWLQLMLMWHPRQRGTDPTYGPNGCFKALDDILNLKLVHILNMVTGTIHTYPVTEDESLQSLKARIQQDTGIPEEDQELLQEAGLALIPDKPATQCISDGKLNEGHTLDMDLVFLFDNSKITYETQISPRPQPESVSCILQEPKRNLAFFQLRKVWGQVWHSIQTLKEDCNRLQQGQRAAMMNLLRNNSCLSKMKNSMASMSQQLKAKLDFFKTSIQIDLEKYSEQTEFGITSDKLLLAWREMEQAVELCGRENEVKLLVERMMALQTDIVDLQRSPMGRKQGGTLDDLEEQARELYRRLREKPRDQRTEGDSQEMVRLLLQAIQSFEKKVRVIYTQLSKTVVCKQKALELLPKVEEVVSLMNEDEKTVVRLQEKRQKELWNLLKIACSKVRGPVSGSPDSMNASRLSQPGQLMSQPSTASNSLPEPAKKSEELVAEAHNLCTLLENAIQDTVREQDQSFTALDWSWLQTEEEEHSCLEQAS
The assay can be described thus: Inhibition of IKK-beta using TMB substrate after 15 mins by spectrophotometer analysis. The method in brief:
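Kit-supplied IKKβ (50 ng in 4× reaction cocktail) preincubated with test sample 5 min at room temperature. 2× ATP/biotinylated substrate peptide cocktail added, 30 min at room temperature, stopped with 50 mM EDTA pH 8. Product captured on streptavidin plate, probed with anti-phospho-IκBα (Ser32) then HRP anti-rabbit IgG. TMB developed 15 min, read at 450 nm.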

Assay [2] deals with U-251. Nature of the assay: Antiproliferative activity against human U251 cells after 24 hrs by MTT assay. The assay is classed as functional, cell-based. Conditions: U-251, 24 h. The method in brief:
(§1)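 Test agents diluted in culture medium, 24 h exposure. Viability read colorimetrically by MTT; vitality index (%) = A_treatment/A_control × 100; IC50 reported.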

In assay [3] the test system is A549. Nature of the assay: Antiproliferative activity against human A549 cells after 24 hrs by MTT assay. Conditions: A549, 24 h. In kind it is functional, cell-based. The method in brief: as §1
For orientation: Tetrazolium dyes change colour on reduction, which living cells bring about.

Assay [4] has as its target T2, NF-kappa-B inhibitor alpha (Homo sapiens) (UniProt P25963).
T2 sequence (whole entry): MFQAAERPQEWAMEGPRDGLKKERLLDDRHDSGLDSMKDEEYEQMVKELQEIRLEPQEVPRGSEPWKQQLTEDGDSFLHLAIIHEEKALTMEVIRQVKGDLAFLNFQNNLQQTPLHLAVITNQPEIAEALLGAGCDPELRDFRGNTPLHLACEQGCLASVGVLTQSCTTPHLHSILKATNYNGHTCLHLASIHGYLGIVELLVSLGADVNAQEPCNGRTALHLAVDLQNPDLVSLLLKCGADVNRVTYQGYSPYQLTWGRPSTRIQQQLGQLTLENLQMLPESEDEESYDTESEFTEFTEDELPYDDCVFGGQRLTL
The assay can be described thus: Inhibition of TNF-alpha-induced IkappaBalpha degradation in human A549 cells at 4 to 8 uM treated 4 hrs before TNFalpha stimulation measured after 30 mins by Western blotting. The assay is classed as cell-based. In a few lines: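 A549 cells incubated 4 h with 4 or 8 μM compound, then exposed to TNF 0.1 ng/mL for various times. Cytoplasmic IκBα was followed by western blot.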
In general terms: Immunoblotting shows a protein as a band on a membrane.

The test system of assay [5] is A549. Nature of the assay: Inhibition of NF-kappaB activation in human A549 cells assessed as inhibition of TNFalpha-induced p65 nuclear translocation treated 4 hrs before TNFalpha stimulation measured after 30 mins by Western blotting. The assay is classed as cell-based. The method in brief: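 A549 cells either untreated or pretreated with compound for 4 h at 37 °C, then given TNFα 50 ng/mL for 30 min. Cytoplasmic and nuclear extracts were western-blotted for p65, with β-actin (cytoplasm) and histone (nucleus) as loading controls.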

For assay [6], the target named is T2, NF-kappa-B inhibitor alpha (Homo sapiens). The assay can be described thus: Inhibition of TNF-alpha-induced IkappaBalpha phosphorylation in human A549 cells at 4 to 8 uM treated 4 hrs before TNFalpha stimulation measured after 30 mins by Western blotting. The assay is classed as cell-based.
In assay [7] the test system is U-251. The assay can be described thus: Induction of apoptosis in human U251 cells assessed as morphological changes at 8 uM after 24 hrs by inverted light microscopic analysis. In kind it is functional, cell-based. The method in brief:
(§2)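 U251 cells in DMEM with 10% fetal calf serum under 5% CO2, exposed to compound for 24 h. Cell shape (rounding, shrinkage) inspected and photographed under an inverted light microscope at 200×, compared against untreated cells.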

The subject of assay [8] is A549. Nature of the assay: Inhibition of NF-kappaB activation in human A549 cells assessed as inhibition of TNFalpha/IFNgamma/IL-1beta-induced NF-kappaB nuclear translocation at 5 uM treated 2 hrs before TNFalpha/IFNgamma/IL-1beta stimulation measured after 30 mins. In kind it is cell-based. The method in brief: (§3)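 A549 cells plated at 9000 per well, serum-starved 18 h, then given compound at graded concentrations for 2 h at 37 °C. Stimulated 30 min at 37 °C with TNFα 50 ng/mL, IFN-γ 100 U/mL and IL-1β 100 U/mL. Fixed, permeabilised and immunostained for NF-κB. High-content imaging read-out was the nuclear/cytoplasmic NF-κB fluorescence ratio, taken as the translocation inhibition rate.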

Assay [9] relates to A549. The assay can be described thus: Inhibition of NF-kappaB activation in human A549 cells assessed as inhibition of TNFalpha/IFNgamma/IL-1beta-induced NF-kappaB nuclear translocation treated 2 hrs before TNFalpha/IFNgamma/IL-1beta stimulation measured after 30 mins. The assay is classed as cell-based. In a few lines:
as §3

Assay [10] has as its system U-251. Nature of the assay: Induction of apoptosis in human U251 cells assessed as appearance of nuclear condensation and apoptotic bodies at 4 to 64 uM after 24 hrs by DAPI staining. The assay is classed as functional, cell-based. The method in brief:
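Treated U251 cells stained with DAPI and examined by fluorescence microscopy at 400× for bright condensed nuclei and apoptotic bodies.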

Assay [11] relates to U-251. The assay can be described thus: Induction of apoptosis in human U251 cells assessed as morphological changes at 4 to 64 uM after 24 hrs by inverted light microscopic analysis. In kind it is functional, cell-based. In a few lines:
as §2

Assay [12] deals with U-251. The assay can be described thus: Induction of apoptosis in human U251 cells assessed as increase in early and median apoptotic cells at 4 to 16 uM after 24 hrs using Annexin V/propidium iodide staining by flow cytometry. The assay is classed as functional. The method in brief:
(§4)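 U251 cells (DMEM, 10% fetal calf serum, 5% CO2) treated 24 h, washed with PBS and resuspended in binding buffer (pH 7.5, 10 mM HEPES, 2.5 mM CaCl2, 140 mM NaCl). Stained with Annexin V-FITC then PI for 10 min in the dark at room temperature, then analysed by flow cytometry. Lower-right quadrant counted as early/median apoptotic; upper-right as late apoptotic/necrotic.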
(In general: Flow cytometry measures light scatter and fluorescence of single cells or particles in a stream.)

In assay [13] the test system is U-251. Nature of the assay: Induction of apoptosis in human U251 cells assessed as increase in late apoptotic and necrotic cells at 4 to 16 uM after 24 hrs using Annexin V/propidium iodide staining by flow cytometry. The assay is classed as functional. In a few lines:
as §4

Activity calls are given as the source filed them. The calls are words filed in the database; no cut-off is given here.

For orientation: IC50 means the concentration at which inhibition is half-maximal. A high value points to a need for much substance. In general, inhibition refers to the relative decrease from the control value, in per cent.

Turning to `CC(C)=CCc1c(O)cc(O)c2c(=O)c3ccccc3oc12`, the 50% inhibitory concentration (IC50) in assay [1] stood at 13.1 µM; in [2], 46.8 µM; in [3] it was 34.9 µM.

`CC(C)=CC[C@@]12OC(C)(C)[C@@H]3C[C@@H](C=C4C(=O)c5ccccc5O[C@]431)C2=O`: the figures for the IC50 in assay [1], in [2] and in [3] were 24.2 µM, 18.7 µM and 1.93 µM, respectively.

Take `CC(C)=CCc1c(O)cc(O)c2c1O[C@]13C(=C[C@@H]4C[C@H]1C(C)(C)O[C@@]3(CC=C(C)C)C4=O)C2=O`: the IC50 in assay [1] was found to be 6.6 µM; in [2], 8.57 µM; in [3] it was 3.58 µM.

Take `CC(C)=CC[C@@]12OC(C)(C)[C@@H]3C[C@@H](C=C4C(=O)CC(C)O[C@]431)C2=O` (stereo partly drawn): the results for the IC50 in assay [1], in [2] and in [3] were 40.3 µM, 82.4 µM and 60.3 µM, respectively.

Consider `CC(C)=CC[C@@]12OC(C)(C)[C@@H]3C[C@@H](C=C4C(=O)C=C(c5ccccc5)O[C@]431)C2=O`, for which the values for the IC50 in assay [1], in assay [2] and in assay [3] were 41.7 µM, 40.2 µM and 27.5 µM, respectively.

For the compound `CC(C)=CCc1cc(C2=CC(=O)C3=C[C@@H]4C[C@H]5C(C)(C)O[C@@](CC=C(C)C)(C4=O)[C@@]35O2)ccc1O`, the 50% inhibitory concentration (IC50) in assay [1] worked out at 25.3 µM; in [2] it was 18.7 µM; in assay [3], 15.5 µM.

Consider `CC(C)=CCC[C@]1(C)C=Cc2c(O)c3c(c(CC=C(C)C)c2O1)O[C@]12C(=C[C@@H]4C[C@H]1C(C)(C)O[C@@]2(C/C=C(/C)C(=O)O)C4=O)C3=O` [GAMBOGIC ACID], for which the half-inhibitory concentration (IC50) in assay [1] came to 3.07 µM; in [2], 2.56 µM; in assay [3], 1.1 µM. Further, the inhibition entry in assay [4] and in assay [6] was “Active” each time. Also, the inhibition result is “Dose-dependent effect” in assay [5], 50.2% in [8] and “Dose-dependent effect” in assay [9]. For the same compound, in assay [7], the outcome was Active.

Regarding `CC(C)=CC[C@@]12OC(C)(C)[C@@H]3C[C@@H](C=C4C(=O)c5c(O)cc(O)cc5O[C@]431)C2=O`, the IC50 in assay [1] was 3.52 µM; in [2], 7.32 µM; in [3] it was 2.67 µM. Moreover, the result in assay [10] and in assay [11] was Active. The figures for the Activity in assay [12] and in assay [13] were 58.21% and 34.24%, respectively.

As to `CC(C)=CC[C@@]12OC(C)(C)[C@@H]3C[C@@H](C=C4C(=O)c5c(O)cccc5O[C@]431)C2=O`, the half-inhibitory concentration (IC50) is 8.17 µM in assay [1], 9.05 µM in assay [2] and 0.7 µM in assay [3].

For `O=c1cc(-c2ccccc2)oc2c(O)c(O)ccc12` [7,8-DIHYDROXYFLAVONE], the half-maximal inhibitory concentration (IC50) is 9.82 µM in [1], 50.1 µM in assay [2] and 37.2 µM in assay [3].

Turning to `CC(C)=CCc1c(O)cc2c(c1O)C(=O)C1=C[C@@H]3C[C@H]4C(C)(C)O[C@@](CC=C(C)C)(C3=O)[C@@]14O2`, the 50% inhibitory concentration (IC50) in assay [1] worked out at 10.8 µM; in assay [2], 22.4 µM; in [3] it was 14.4 µM.

(Values after ChEMBL document CHEMBL1955791, “Studies on gambogic acid (IV): Exploring structure-activity relationship with IκB kinase-beta (IKKβ)” (Eur J Med Chem, 2012).)
